The nature of assay [1]: Cytotoxic activity against human EB3 cells after 3 days by MTT assay. It counts as functional. The conditions noted are these: EB-3, 72 h. In a few lines: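 EBV-infected human Burkitt's lymphoma EB-3 cells seeded at 2 × 10^4 cells/well in RPMI-1640 with 10% FCS and 1% penicillin/streptomycin, cultured overnight at 37 °C, 5% CO2. Compounds added as 2-fold dilution series from DMSO stocks, top final concentration 50 or 100 μM; DMSO vehicle control. After 3 days, MTT added for 4 h. Formazan dissolved in acidic 2-propanol, A570 read minus A630. Three experiments in duplicate.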

The target in the next assay is T1, Histone deacetylase 11 (Homo sapiens, UniProt Q96DB2).
T1 sequence (Q96DB2 whole entry): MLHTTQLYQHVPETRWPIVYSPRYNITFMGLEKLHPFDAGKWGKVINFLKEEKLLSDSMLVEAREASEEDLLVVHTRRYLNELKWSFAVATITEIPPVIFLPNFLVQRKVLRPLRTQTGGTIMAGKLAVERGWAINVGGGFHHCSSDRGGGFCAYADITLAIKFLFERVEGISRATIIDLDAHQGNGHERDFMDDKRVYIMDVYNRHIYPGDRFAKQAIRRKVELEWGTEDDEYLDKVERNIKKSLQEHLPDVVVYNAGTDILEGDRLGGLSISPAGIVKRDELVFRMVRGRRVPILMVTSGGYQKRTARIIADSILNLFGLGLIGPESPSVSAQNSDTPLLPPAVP
The experiment in a line: Inhibition of human recombinant HDAC11 using [Ac-Leu-Gly-Lys(Ac)-AMC substrate incubated for 15 to 30 mins.

For a further assay, the target named is Histone deacetylase 3 (Homo sapiens, UniProt O15379). The experiment in a line: Inhibition of human recombinant HDAC3 using [Ac-Leu-Gly-Lys(Ac)-AMC substrate incubated for 15 to 30 mins.
Histone deacetylase 3, sequence (O15379 whole entry): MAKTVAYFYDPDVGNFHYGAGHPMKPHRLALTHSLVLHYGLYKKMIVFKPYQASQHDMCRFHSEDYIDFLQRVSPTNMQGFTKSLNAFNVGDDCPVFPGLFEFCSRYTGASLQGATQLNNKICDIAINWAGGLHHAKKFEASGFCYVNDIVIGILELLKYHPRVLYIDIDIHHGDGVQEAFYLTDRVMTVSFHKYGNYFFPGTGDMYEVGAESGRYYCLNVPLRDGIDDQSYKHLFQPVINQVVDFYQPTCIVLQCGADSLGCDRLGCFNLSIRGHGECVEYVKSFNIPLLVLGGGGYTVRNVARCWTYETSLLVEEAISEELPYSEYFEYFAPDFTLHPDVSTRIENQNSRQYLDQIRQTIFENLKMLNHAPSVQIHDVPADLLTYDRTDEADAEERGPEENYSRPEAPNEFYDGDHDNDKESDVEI
In the next assay the test system is EB-3. Kind of assay: Cytotoxic activity against human EB3 cells assessed as growth inhibition up to 25 uM after 3 days by MTT assay. Type of assay: functional, cell-based. The method, boiled down:
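EB-3 (EBV-infected human Burkitt's lymphoma) cells seeded at 2 × 10^4 per well in RPMI-1640 with 10% FCS and 1% penicillin/streptomycin, cultured overnight at 37 °C, 5% CO2, then given compound or DMSO vehicle. 2-fold dilution series from DMSO stocks; 3 days exposure. MTT added for 4 h, formazan dissolved in acidic 2-propanol, A570 minus 630 nm. Three experiments in duplicate.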

Assay [2] deals with T2, Protein deacetylase HDAC6 (Homo sapiens, UniProt Q9UBN7).
T2 sequence (Q9UBN7 whole entry): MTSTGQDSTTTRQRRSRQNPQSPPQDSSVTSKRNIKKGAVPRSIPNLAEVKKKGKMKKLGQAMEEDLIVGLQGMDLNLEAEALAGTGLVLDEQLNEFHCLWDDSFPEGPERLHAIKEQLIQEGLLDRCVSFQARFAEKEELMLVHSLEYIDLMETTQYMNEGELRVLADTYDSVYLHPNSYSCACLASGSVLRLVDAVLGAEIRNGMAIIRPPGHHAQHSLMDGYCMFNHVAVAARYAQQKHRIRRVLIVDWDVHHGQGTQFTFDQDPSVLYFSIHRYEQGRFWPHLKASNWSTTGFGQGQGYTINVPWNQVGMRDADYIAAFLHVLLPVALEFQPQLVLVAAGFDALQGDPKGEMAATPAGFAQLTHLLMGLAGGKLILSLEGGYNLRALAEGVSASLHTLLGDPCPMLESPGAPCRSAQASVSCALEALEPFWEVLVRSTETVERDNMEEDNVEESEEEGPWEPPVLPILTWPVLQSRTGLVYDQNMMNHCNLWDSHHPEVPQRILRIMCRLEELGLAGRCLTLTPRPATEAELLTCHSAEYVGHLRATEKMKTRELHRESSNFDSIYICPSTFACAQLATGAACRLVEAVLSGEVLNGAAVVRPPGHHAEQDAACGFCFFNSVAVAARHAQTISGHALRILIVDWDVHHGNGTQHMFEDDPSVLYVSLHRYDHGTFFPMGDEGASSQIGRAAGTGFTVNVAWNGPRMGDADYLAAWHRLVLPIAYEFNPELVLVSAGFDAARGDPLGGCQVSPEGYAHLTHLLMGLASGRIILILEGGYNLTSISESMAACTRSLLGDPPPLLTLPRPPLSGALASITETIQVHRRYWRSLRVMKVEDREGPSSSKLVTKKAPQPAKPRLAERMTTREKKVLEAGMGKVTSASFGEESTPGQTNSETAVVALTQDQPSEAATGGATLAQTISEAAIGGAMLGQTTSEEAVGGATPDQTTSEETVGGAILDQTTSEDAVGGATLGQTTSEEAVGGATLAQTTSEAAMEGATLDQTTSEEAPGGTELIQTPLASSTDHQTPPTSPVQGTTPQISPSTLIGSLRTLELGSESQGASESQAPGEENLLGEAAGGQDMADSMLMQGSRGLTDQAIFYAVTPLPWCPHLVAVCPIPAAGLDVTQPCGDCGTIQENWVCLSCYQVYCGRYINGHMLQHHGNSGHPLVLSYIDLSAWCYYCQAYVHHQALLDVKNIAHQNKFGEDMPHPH
Kind of assay: Inhibition of human recombinant HDAC6 using [Ac-Leu-Gly-Lys(Ac)-AMC substrate incubated for 15 to 30 mins.

Another assay addresses Histone deacetylase 2 (Homo sapiens, UniProt Q92769). Kind of assay: Inhibition of human recombinant HDAC2 using [Ac-Leu-Gly-Lys(Ac)-AMC substrate incubated for 15 to 30 mins.
The target in another assay is T3, Histone deacetylase 8 (Homo sapiens, UniProt Q9BY41).
T3 sequence (Q9BY41 whole entry): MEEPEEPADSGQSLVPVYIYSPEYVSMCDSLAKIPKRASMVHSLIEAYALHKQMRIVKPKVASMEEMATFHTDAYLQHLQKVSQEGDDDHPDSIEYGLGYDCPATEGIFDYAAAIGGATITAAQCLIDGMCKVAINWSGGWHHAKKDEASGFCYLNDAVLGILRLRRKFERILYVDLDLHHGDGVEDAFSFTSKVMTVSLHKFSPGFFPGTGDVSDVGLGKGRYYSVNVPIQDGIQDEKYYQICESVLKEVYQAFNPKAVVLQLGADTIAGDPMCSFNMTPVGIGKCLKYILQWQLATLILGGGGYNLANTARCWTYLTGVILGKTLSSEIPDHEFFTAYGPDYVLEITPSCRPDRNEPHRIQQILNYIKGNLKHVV
Kind of assay: Inhibition of human recombinant HDAC8 using [Ac-Leu-Gly-Lys(Ac)-AMC substrate incubated for 15 to 30 mins.

The target in another assay is Histone deacetylase 1 (Homo sapiens, UniProt Q13547). The experiment in a line: Inhibition of human recombinant HDAC1 using [Ac-Leu-Gly-Lys(Ac)-AMC substrate incubated for 15 to 30 mins.
Histone deacetylase 1, sequence (Q13547 whole entry): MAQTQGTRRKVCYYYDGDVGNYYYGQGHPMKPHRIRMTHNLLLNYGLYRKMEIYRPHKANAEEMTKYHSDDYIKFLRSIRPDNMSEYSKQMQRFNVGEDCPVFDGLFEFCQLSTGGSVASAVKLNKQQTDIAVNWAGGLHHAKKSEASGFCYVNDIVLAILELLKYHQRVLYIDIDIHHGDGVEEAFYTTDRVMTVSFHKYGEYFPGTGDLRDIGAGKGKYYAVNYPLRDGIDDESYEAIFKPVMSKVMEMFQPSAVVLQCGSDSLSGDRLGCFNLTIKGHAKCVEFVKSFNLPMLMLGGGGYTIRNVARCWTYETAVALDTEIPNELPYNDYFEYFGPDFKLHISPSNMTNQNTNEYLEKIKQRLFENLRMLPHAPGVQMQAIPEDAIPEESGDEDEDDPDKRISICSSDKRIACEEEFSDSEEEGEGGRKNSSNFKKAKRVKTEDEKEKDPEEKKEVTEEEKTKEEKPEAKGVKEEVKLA
Assay [3] deals with T4, Protein deacetylase HDAC6 (Homo sapiens) (UniProt Q9UBN7).
T4 sequence (whole entry): T2 sequence (Q9UBN7 whole entry)
The experiment in a line: Inhibition of human recombinant HDAC6 at 20 uM using [Ac-Leu-Gly-Lys(Ac)-AMC substrate incubated for 15 to 30 mins. The method, boiled down: (§1)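 Recombinant human enzyme (HDAC6 2.4 ng/μL; HDAC8 0.2 ng/μL final) in pH 8.0 Tris buffer with BSA. Ac-Leu-Gly-Lys(Ac)-AMC substrate at 20 μM for HDAC6 and 200 μM for HDAC8. Incubated 30 min at 37 °C, then trypsin development 15–30 min at room temperature. Fluorescence read at ex 360/em 460 nm.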

The target of assay [4] is T5, Polyamine deacetylase HDAC10 (Homo sapiens, UniProt Q969S8).
T5 sequence (Q969S8 whole entry): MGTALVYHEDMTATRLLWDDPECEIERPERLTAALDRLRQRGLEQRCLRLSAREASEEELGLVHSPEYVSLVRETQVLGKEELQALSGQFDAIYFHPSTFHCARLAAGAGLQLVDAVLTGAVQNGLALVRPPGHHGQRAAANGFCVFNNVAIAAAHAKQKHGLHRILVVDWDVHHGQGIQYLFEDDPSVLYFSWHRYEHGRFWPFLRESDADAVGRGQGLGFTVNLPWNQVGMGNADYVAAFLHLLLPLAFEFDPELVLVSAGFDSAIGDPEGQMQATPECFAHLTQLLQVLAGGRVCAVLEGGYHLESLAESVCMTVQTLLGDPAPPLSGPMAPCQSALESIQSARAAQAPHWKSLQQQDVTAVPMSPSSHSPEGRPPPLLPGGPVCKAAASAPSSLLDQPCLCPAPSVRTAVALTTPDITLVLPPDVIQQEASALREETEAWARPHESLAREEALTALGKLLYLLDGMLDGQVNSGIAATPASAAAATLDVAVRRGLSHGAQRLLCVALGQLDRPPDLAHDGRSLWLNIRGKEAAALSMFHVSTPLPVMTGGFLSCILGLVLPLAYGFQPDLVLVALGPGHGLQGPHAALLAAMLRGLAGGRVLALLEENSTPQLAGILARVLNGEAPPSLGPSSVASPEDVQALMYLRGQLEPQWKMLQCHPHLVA
Kind of assay: Inhibition of human recombinant HDAC10 using Ac-Arg-His-Lys(Ac)-Lys(Ac)-AMC substrate incubated for 15 to 30 mins.

Assay [5] has as its target T6, Histone deacetylase 8 (Homo sapiens) (UniProt Q9BY41).
T6 sequence (whole entry): T3 sequence (Q9BY41 whole entry)
Kind of assay: Inhibition of human recombinant HDAC8 at 20 uM using [Ac-Leu-Gly-Lys(Ac)-AMC substrate incubated for 15 to 30 mins. The method, boiled down:
as §1

Active and inactive are the calls of the source. No cut-off for these calls is given here.

Histone deacetylase 2, sequence (Q92769 whole entry): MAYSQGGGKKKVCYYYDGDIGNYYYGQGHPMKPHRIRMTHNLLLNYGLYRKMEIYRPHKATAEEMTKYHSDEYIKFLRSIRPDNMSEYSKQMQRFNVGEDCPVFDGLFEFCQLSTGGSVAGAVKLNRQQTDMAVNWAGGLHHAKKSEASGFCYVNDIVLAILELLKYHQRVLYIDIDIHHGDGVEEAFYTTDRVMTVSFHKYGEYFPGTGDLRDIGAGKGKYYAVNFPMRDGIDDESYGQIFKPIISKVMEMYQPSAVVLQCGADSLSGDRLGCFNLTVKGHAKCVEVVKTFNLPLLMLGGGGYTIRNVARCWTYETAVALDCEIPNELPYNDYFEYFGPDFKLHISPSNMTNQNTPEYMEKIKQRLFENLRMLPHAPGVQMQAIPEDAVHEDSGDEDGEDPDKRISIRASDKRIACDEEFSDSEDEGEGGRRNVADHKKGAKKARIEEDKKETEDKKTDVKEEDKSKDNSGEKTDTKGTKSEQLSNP

Consider `CCC(=O)CCCCC[C@@H]1NC(=O)[C@H]2CCCCN2C(=O)[C@H]([C@@H](C)CC)NC(=O)[C@H](Cc2cn(OC)c3ccccc23)NC1=O` [APICIDIN], for which the GI50 in assay [1] was found to be 800 nM. This lies in the sub-micromolar range.
Take `CC(C)[C@H]1NC(=O)C[C@@H](C/C=C\CCC(=O)O)NC(=O)[C@@H](Cc2ccccc2)NC(=O)[C@@H](C)NC1=O`: the Ki was 1500 nM on Histone deacetylase 11; 800 nM on Histone deacetylase 3; “Not Active” in assay [2]; 900 nM at Histone deacetylase 2; “Not Active” on Histone deacetylase 8; 600 nM on Histone deacetylase 1. The Ki in [4] is 700 nM. For the same compound, the “growth inhibition (GI)” value in the assay on EB-3 was “inactive”. Also, the inhibition in assay [3] and in assay [5] was less than 50% in each case.

For the origin of these results see ChEMBL document CHEMBL3351463, “Methyl effect in azumamides provides insight into histone deacetylase inhibition by macrocycles” (J Med Chem, 2014).
